Sampled rows, rich in hits. Any-hit rate of the full collection: about 1.8%.
Runt-SMMHC FRET: blocks binding of human RUNX1 Runt domain to CBFb-SMMHC; actives 0.74% (n = 220,000); AID 1434; Cerulean-Runt/Venus-CBFb-SMMHC FRET ratio 530/480, 1 h; inhibition, % at 20 µM; Q01196+Q13951;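 active = mean inhibition across duplicate retests at 20 µM reaching about 50%, limit read from the data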;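 also: 0% = DMSO wells and 100% = wells with excess untagged CBFb-SMMHC; inhibitors lower the FRET ratio by blocking Runt binding to CBFb-SMMHC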
Target sequence (Q01196 whole entry, looked up, the tested form may be a part): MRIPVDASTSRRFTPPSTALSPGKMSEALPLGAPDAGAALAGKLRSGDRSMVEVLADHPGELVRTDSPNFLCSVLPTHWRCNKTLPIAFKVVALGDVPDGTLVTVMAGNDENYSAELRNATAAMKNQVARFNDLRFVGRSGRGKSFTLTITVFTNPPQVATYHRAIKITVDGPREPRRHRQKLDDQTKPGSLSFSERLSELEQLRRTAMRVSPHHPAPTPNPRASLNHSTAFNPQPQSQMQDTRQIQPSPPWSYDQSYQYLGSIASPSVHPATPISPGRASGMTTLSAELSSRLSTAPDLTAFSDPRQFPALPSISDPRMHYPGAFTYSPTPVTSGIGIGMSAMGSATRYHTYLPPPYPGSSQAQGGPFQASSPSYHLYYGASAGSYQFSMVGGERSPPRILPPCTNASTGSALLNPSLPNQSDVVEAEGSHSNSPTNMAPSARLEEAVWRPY
Target sequence (Q13951 whole entry, looked up, the tested form may be a part): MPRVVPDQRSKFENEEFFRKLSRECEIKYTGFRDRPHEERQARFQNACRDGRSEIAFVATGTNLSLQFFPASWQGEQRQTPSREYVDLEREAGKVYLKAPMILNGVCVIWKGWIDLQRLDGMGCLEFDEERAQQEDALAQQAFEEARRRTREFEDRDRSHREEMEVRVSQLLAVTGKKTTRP
Runt-CBFb FRET: inhibitors of human RUNX1 Runt domain binding to CBFb. inhibition, % at 20 µM. Cerulean-Runt/Venus-CBFb FRET ratio 530/480, 1 h. actives 0.46% (n = 220,000). AID 1496;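 active = inhibition over about 50% at 20 µM in the single-dose screen, limit read from the data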;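 also: 0% = DMSO wells and 100% = excess unlabeled CBFb competitor control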
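Measured by: fluorescence energy transfer, 422 nm excitation, 530/480 nm emission; test system: Cerulean-tagged RUNX1 Runt domain (FRET donor) fusion protein; buffer or medium: Tris pH 7.5 buffer with BSA; compound: one dose, 20 µM compound, 1% DMSO; times: two 1 h room-temperature incubations shielded from light; benchmarks: unlabeled CBFb 5 µM, positive control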
RanGTP-Imp inh: disruptors of Ran-importin-beta complex formation – biochemical, FRET, CFP-Ran, YFP-importin-beta, homogeneous, primary screen. cell-free CFP-Ran/YFP-importin-beta FRET ratio. inhibition, % (no concentration beside the values). actives 1.1% (n = 300,000);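 active = more than half of the replicate wells show a fall in the fluorescence ratio signal beyond about 16%, limit read from the data, passing the limit was not always enough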;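 also: 0% = DMSO wells and 100% = Ran loaded with GDP instead of GTP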
Hck-Nef inh: inhibitors of human Hck kinase activated by Nef; P08631; Recombinant Hck-YEEI plus Nef, Z-Lyte FRET kinase assay; inhibition, % at 20 µM; actives 0.68% (n = 220,000);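 active = Hck-Nef kinase inhibition above about 50%, limit read from the data; inactive = inhibition below that limit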;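 also: 0% = DMSO with Hck plus Nef and 100% = Hck alone without Nef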
Hck-Nef confirm: Hck-Nef kinase inhibition, confirmation | shares compounds with Hck-Nef inh | Recombinant Hck-YEEI:Nef, Z-Lyte FRET kinase assay | calls only at 10 µM | actives 28% (n = 1,300);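 active = average inhibition of at least 50%, with Z-scores no higher than 3 in both the phospho-tyrosine peptide and fluorescence counterscreens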
Active calls of the source: *; i = inactive; ? = inconclusive; / = no result given; + = active, no number.

SMILES	Runt-SMMHC FRET	Runt-CBFb FRET	RanGTP-Imp inh	Hck-Nef inh	Hck-Nef confirm
COc1cc(NS(=O)(=O)c2ccc(NC(=S)NC(=O)c3sc4ccccc4c3Cl)cc2)nc(OC)n1	-6	6	-2	63*	+
C[n+]1nc(Nc2cccc(F)c2)sc1-c1ccc(C(=O)O)cc1	1	1	/	17	/
CCN(CC)c1ccc2cc(/C(N)=N/NC(=O)c3cccs3)c(=O)oc2c1	-102	-39	159*	15	/
CCCn1c(=NC(=O)c2ccc3c(c2)OCO3)c(C#N)cc2c(=O)n3cccc(C)c3nc21	67*	125*	/	/	/
O=[N+]([O-])c1ccc(N/N=C/c2ccc(O)c(O)c2O)c(S(=O)(=O)N2CCOCC2)c1	-11	22	-4	117*	i
NN1C(=O)/C(=C\c2ccco2)SC1=S	6	44	-2	78*	i
COc1ccc(S(=O)(=O)NCc2cccnc2)cc1C(=O)Nc1ccccc1	/	/	-1	/	/
O=c1[nH][nH]c(=O)n1-c1ccccc1	4	0	3	-2	/
CN(C)c1ccc(-c2ccc([C@H]3[C@@H]4C=CCC[C@@]4(C)C(=O)N3Cc3ccccc3)c(F)c2)cc1	-2	0	2	6	/
Cc1ccc(S(=O)(=O)CCSc2n[nH]c(=O)n2-c2ccc3c(c2)OCCO3)cc1	-2	1	1	17	/
O=C(Nc1cccc(-c2nc3cccnc3s2)c1)C1c2ccccc2Oc2ccccc21	-9	-1	0	102*	+
COc1ccccc1C(=O)Nc1ccc(-c2nnn(CC(=O)NCc3ccco3)n2)cc1	-3	0	2	51*	i
COc1nc(Nc2nc3ccccc3c(=O)[nH]2)nc2ccc(C)cc12	1	-3	-2	75*	i
C/C(N)=C(/C#N)C(=O)CSc1nc2ccccc2c(=O)n1Cc1ccc(C)cc1	1	/	1	55*	i
CSc1nc(-c2ccccc2)nc(N2CCN(C)CC2)c1C(C)=O	7	-3	70*	0	/
CCOC(=O)c1c(NC(N)=O)sc(C)c1C	0	1	-1	0	/
C/C(=C/CCC(C)[C@H]1CC[C@@]2(C)C3=C(CC[C@]12C)[C@@]1(C)CCC(=O)C(C)(C)[C@@H]1CC3)C(=O)O (stereo partly specified)	-28	-33	1	100*	+
N#Cc1sc(NCc2ccccn2)nc1Cl	/	/	-1	/	/
O=C(CCS(=O)(=O)c1ccc(Cl)cc1)Nc1ccc(N2CCOCC2)cc1	-1	-1	4	16	/
O=C(CCN1CCOCC1)NNC(=S)NC(=O)c1ccccc1	5	9	1	9	/
C=CCN(CC=C)C(=O)CN1C(=O)NC(Cc2c[nH]c3ccccc23)C1=O (stereo unspecified)	/	/	-5	/	/
O=C(Cn1nc(C(=O)O)c2ccccc2c1=O)Nc1nc(-c2ccccc2)cs1	-3	-4	2	52*	i
COC(=O)C1=C[C@@H](C(=O)OC)[C@@H]2C3=C(C(=O)[C@@]2(C)NC(=O)c2ccccc2)[C@H](c2ccccc2)[C@@H]2C(=O)NC(=O)[C@@H]2[C@@H]3C1	/	/	-2	/	/
Cc1ccc(C2=NC(=O)/C(=C/c3cc(O)c(O)c(Br)c3)S2)cc1	30	33	/	50*	+
O=C(/C=C/c1c(F)cccc1Cl)NCc1ccc2c(c1)OCO2	/	/	1	/	/
SMILES	Runt-SMMHC FRET	Runt-CBFb FRET	RanGTP-Imp inh	Hck-Nef inh	Hck-Nef confirm
O=C(NCc1ccccc1)Nc1cccn(Cc2ccccc2Cl)c1=O	3	4	-1	-15	/
O=C(Nc1c2ccccc2nc2ccccc12)C(Cl)(Cl)Cl	-14	12	135*	71*	i
CCc1c(C(=O)NNC(=S)Nc2ccc(S(=O)(=O)Nc3ncccn3)cc2)csc1C	/	/	2	/	/
CN1CCN(c2ccc(CNS(=O)(=O)c3ccsc3)cc2)CC1	-6	2	2	-2	/
CC(=O)Cn1cnc2c(sc3nc(C)cc(C)c32)c1=O	-2	1	-2	17	/
CC(=O)c1ccc(S(=O)(=O)NC2CC(=O)N(c3ccc(C)c(C)c3)C2)cc1 (stereo unspecified)	/	/	-2	/	/
COc1cc2ncnc(NCc3ccco3)c2cc1OC	2	-1	?	53*	i
Cc1cccc(C)c1OCCSc1nc2ccccc2n1CC(=O)O	/	/	1	/	/
N#C/C(=C\c1ccccc1OCc1ccc(C(=O)O)cc1)C(=O)Nc1ccc(O)cc1	-2	0	-3	69*	i

Screening results: PubChem BioAssay, several laboratories
